Test results as given in ChEMBL document CHEMBL4477207, “Discovery of Novel 3-Quinoline Carboxamides as Potent, Selective, and Orally Bioavailable Inhibitors of Ataxia Telangiectasia Mutated (ATM) Kinase” (J Med Chem, 2016).
≈ marks a conversion by molar mass, not a printed value. Calls of active or inactive are those of the source. No cut-off for these calls is given here.

How the values were obtained:
[1] = molecular target: Serine/threonine-protein kinase mTOR (Homo sapiens, UniProt P42345); test: Inhibition of C-terminal FLAG-tagged recombinant mTOR (1362 to 2549 residues) (unknown origin) using Biotin-Ahx-Lys-Lys-Ala-Asn-Gln-Val-Phe-Leu-Gly-Phe-Thr-Tyr-Val-Ala-Pro-Ser-Val-Leu-Glu-Ser-Val-Lys-Glu-NH2 as substrate after 90 mins by AlphaScreen assay
[2] = molecular target: Serine/threonine-protein kinase ATR (Homo sapiens, UniProt Q13535); test: Inhibition of ATR in human HT-29 cells assessed as reduction in Chk1 phosphorylation at Ser-345 residue after 60 mins in presence of 4-nitroquinoline-1-oxide by Hoechst 33258 staining based plate reader analysis; format: cell-based
[3] = molecular target: Phosphatidylinositol 4,5-bisphosphate 3-kinase catalytic subunit alpha isoform (Homo sapiens, UniProt P42336); test: Inhibition of human recombinant PI3Kalpha using PIP2/ATP as substrate incubated for 20 mins followed by substrate addition by Kinase Glo reagent based luminescence assay
[4] = molecular target: DNA-dependent protein kinase catalytic subunit (Homo sapiens, UniProt P78527); test: Inhibition of DNAPK (unknown origin) using p53-based peptide substrate preincubated for 5 min prior to ATP addition
Homo sapiens [5] = organism: Homo sapiens; test: Selectivity ratio of IC50 for ATR in human HT-29 cells to IC50 for ATM in human HT-29 cells; format: cell-based
[6] = molecular target: Vascular endothelial growth factor receptor 2 (Homo sapiens, UniProt P35968); test: Inhibition of KDR (unknown origin)
[7] = molecular target: Phosphatidylinositol 4,5-bisphosphate 3-kinase catalytic subunit gamma isoform (Homo sapiens, UniProt P48736); test: Inhibition of human recombinant PI3Kgamma using PIP2/ATP as substrate incubated for 20 mins followed by substrate addition by Kinase Glo reagent based luminescence assay
Homo sapiens [8] = organism: Homo sapiens; test: Selectivity ratio of IC50 for C-terminal FLAG-tagged recombinant mTOR (1362 to 2549 residues) (unknown origin) to IC50 for ATM (unknown origin)
In short: (§1)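 Enzymatic selectivity calculated as the off-target enzyme IC50 over the ATM enzyme IC50. IC50s in µM, taken as means of at least 3 (ATM) or 2 (other enzymes) independent measurements.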

[9] = Thermodynamic solubility of the compound in 0.1M aqueous phosphate buffer at pH 7.4 after 24 hrs by LC-UV analysis; format: physicochemical; settings: read-out: Therm_solubility
In short: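 Solid samples equilibrated in 0.1 M aqueous phosphate buffer, pH 7.4, for 24 h at 25 °C.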

in vitro [10] = settings: human, hepatocytes
[11] = molecular target: T1, Serine-protein kinase ATM (Homo sapiens, UniProt Q13315); test: Inhibition of ATM phosphorylation at Ser-1981 residue in human HT-29 cells incubated for 1 hr followed by X-ray irradiation by Hoechst staining based fluorescence plate reader analysis; format: cell-based
Homo sapiens [12] = organism: Homo sapiens; test: Selectivity ratio of IC50 for DNAPK (unknown origin) to IC50 for ATM (unknown origin); in short: as §1
[13] = molecular target: Glycogen synthase kinase-3 beta (Homo sapiens, UniProt P49841); test: Inhibition of GSK3beta (unknown origin)
in vitro [14] = settings: rat, hepatocytes
[15] = molecular target: Voltage-gated inwardly rectifying potassium channel KCNH2 (Homo sapiens, UniProt Q12809)
Homo sapiens [16] = organism: Homo sapiens; test: Selectivity ratio of IC50 for human recombinant PI3Kalpha to IC50 for ATM (unknown origin); in short: as §1
[17] = molecular target: T1, Serine-protein kinase ATM; test: Inhibition of ATM (unknown origin) using p53 as substrate incubated for 30 mins followed by substrate addition measured after 2 hrs in presence of ATP by HTRF method
Homo sapiens [18] = organism: Homo sapiens; test: Selectivity ratio of IC50 for human recombinant PI3Kbeta to IC50 for ATM (unknown origin); in short: as §1
[19] = molecular target: Phosphatidylinositol 4,5-bisphosphate 3-kinase catalytic subunit beta isoform (Homo sapiens, UniProt P42338); test: Inhibition of human recombinant PI3Kbeta using PIP2/ATP as substrate incubated for 20 mins followed by substrate addition by Kinase Glo reagent based luminescence assay
SW-620 = test: Antitumor activity against human SW620 cells xenografted in immunocompromised athymic Swiss nude mouse assessed as tumor growth inhibition at 50 mg/kg, ip once in a week for 3 weeks regime starting day 1 post xenograft; format: functional, organism-based
[20] = molecular target: T1, Serine-protein kinase ATM; test: Inhibition of ATM in human HT-29 cells assessed as reduction in ATM phosphorylation at Ser-1981 residue up to 30 uM incubated for 1 hr followed by X-ray irradiation by Hoeschst staining based plate reader analysis; format: cell-based
physchem = settings: octanol/buffer, pH 7.4
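Throughout, for logD: determined by the shake flask method.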

T1 sequence (Q13315 whole entry): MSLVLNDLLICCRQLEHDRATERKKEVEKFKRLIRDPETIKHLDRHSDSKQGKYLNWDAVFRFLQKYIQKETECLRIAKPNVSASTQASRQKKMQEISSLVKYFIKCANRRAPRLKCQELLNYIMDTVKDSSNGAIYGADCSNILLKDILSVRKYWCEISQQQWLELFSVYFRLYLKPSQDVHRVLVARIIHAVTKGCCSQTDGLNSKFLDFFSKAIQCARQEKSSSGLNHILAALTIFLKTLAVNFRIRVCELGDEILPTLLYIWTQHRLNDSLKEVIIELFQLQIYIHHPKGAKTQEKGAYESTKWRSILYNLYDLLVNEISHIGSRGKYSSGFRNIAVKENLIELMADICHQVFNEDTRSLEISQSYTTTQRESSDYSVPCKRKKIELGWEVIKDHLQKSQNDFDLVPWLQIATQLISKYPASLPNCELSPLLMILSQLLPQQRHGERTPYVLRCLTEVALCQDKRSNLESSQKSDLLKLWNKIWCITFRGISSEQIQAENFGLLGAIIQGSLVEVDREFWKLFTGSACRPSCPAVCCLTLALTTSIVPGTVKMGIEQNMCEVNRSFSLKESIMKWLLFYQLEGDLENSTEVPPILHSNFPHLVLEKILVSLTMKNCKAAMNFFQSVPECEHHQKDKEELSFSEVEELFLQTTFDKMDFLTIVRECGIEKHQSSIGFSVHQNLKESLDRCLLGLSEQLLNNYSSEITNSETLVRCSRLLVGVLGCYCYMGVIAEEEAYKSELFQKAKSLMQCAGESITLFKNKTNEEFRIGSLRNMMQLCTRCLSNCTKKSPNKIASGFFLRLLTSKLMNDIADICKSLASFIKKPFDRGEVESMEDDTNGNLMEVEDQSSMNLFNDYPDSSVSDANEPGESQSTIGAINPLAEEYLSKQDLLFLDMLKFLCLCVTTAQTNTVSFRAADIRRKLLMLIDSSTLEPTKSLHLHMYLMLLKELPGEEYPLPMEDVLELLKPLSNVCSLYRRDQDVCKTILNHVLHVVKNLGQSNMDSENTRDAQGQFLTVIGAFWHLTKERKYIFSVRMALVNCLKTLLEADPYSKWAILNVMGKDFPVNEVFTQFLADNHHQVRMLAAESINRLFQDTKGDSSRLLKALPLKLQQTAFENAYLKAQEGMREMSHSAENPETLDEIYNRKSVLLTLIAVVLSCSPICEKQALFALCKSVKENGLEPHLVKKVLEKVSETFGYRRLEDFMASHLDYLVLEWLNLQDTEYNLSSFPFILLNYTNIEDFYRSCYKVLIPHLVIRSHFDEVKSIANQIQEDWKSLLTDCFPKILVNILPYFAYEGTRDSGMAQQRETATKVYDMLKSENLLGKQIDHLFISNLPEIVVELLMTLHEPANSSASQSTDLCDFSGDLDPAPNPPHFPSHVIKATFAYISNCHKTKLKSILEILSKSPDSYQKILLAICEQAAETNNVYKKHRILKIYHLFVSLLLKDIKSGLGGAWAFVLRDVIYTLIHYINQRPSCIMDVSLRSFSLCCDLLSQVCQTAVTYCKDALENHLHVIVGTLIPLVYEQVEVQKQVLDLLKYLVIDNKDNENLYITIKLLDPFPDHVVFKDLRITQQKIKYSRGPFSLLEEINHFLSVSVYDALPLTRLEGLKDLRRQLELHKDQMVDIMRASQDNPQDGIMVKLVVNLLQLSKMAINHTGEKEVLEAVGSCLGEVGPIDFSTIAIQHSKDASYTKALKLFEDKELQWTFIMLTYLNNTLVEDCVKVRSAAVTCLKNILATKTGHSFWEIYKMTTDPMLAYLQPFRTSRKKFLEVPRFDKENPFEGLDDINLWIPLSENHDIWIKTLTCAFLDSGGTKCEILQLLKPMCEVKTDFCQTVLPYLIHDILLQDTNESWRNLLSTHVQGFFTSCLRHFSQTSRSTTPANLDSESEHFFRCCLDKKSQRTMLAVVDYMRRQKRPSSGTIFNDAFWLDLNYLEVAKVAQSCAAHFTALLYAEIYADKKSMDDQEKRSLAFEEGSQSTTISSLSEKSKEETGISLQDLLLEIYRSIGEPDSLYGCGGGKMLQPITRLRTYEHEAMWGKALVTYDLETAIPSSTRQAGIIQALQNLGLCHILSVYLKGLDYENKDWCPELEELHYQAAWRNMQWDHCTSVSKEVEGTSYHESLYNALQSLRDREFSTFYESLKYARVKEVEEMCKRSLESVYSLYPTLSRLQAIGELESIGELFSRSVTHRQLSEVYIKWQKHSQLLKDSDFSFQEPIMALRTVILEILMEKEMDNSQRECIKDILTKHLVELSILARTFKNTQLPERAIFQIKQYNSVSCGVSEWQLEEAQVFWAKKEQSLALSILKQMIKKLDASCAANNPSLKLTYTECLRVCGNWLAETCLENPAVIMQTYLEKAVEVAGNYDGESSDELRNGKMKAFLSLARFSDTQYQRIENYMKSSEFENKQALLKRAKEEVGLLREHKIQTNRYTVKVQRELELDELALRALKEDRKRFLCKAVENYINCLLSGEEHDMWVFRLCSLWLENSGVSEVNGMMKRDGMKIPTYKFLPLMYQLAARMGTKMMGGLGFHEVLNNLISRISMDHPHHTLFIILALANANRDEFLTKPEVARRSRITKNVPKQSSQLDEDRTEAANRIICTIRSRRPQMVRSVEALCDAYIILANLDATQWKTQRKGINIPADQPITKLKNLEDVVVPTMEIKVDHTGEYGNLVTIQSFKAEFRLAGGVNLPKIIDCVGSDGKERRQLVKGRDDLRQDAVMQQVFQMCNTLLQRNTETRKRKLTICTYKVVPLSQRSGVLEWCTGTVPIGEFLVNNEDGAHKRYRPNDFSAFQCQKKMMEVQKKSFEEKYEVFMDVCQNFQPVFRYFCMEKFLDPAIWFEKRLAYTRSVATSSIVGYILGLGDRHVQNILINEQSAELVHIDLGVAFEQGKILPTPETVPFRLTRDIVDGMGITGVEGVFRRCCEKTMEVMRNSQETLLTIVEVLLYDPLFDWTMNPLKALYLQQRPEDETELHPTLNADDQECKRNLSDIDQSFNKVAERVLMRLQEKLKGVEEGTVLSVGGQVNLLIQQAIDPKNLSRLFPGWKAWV
Chain of Voltage-gated inwardly rectifying potassium channel KCNH2 (Q12809 whole entry): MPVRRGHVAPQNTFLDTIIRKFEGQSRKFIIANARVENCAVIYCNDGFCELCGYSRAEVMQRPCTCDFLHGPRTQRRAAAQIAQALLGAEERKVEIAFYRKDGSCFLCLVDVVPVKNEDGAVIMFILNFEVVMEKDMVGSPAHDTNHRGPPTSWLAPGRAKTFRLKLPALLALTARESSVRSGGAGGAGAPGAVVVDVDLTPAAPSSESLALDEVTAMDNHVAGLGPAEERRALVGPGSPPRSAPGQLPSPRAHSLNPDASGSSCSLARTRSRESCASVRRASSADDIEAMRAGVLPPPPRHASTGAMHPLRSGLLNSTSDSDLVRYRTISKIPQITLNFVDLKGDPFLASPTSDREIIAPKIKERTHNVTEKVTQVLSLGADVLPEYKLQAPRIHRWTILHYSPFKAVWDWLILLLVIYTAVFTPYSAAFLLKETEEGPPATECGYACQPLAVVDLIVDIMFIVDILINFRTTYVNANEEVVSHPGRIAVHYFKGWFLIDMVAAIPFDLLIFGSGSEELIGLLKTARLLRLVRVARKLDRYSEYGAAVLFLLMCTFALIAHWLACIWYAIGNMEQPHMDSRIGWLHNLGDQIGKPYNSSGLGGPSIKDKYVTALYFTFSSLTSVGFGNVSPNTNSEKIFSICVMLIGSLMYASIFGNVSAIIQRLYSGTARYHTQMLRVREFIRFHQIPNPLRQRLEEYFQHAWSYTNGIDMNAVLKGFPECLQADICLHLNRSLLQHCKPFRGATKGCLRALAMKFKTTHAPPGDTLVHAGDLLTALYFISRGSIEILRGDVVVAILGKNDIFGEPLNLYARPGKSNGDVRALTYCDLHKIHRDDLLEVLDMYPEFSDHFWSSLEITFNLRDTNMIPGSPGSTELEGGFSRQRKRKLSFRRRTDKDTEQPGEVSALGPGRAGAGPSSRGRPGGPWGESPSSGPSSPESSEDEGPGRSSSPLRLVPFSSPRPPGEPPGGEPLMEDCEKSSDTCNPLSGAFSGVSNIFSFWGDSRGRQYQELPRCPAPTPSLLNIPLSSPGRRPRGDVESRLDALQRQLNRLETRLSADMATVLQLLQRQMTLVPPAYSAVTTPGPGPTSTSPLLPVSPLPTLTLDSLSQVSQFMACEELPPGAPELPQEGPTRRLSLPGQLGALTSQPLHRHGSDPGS
Chain of Glycogen synthase kinase-3 beta (P49841 whole entry): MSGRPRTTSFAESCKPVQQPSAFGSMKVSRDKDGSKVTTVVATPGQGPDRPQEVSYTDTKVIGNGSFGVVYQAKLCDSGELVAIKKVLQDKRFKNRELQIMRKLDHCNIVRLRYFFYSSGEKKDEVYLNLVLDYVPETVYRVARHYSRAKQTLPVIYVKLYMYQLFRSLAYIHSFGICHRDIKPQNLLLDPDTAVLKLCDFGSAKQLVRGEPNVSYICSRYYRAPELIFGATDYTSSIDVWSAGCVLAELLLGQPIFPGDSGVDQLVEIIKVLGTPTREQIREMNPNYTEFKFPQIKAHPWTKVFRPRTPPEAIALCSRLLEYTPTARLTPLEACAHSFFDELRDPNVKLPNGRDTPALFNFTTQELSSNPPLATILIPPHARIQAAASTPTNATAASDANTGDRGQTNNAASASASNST

## CCC(CC)CNc1c(C(N)=O)cnc2ccc(C#N)cc12
[1]
  IC50: 3.45 µM
[2]
  IC50: 4.4 µM
[3]
  IC50: 0.247 µM
[4]
  IC50: 0.098 µM
Homo sapiens [5]
  Ratio IC50: < 10
[6]
  IC50: 8.1 µM
[7]
  IC50: > 1 µM
Homo sapiens [8]
  Ratio IC50: > 400
[9]
  solubility thermodynamic at 24 h: 19 µM (≈ 5.63 µg/mL)
In vitro [10]
  hepatocyte CLint at 1.5 h: 12 µL/min/1e6 cells
[11]
  IC50: 0.82 µM
Homo sapiens [12]
  Ratio IC50: > 10
[13]
  IC50: 0.55 µM
In vitro [14]
  hepatocyte CLint at 1.5 h: 74 µL/min/1e6 cells
[15]
  IC50: 2.3 µM
Homo sapiens [16]
  Ratio IC50: > 10
[17]
  IC50: 0.008 µM
Homo sapiens [18]
  Ratio IC50: > 400
[19]
  IC50: 5.74 µM

## CCc1c2c(nc3ccc(OC(=O)N4CCC(N5CCCCC5)CC4)cc13)-c1cc3c(c(=O)n1C2)COC(=O)[C@]3(O)CC
SW-620
  TGI: Active

## Cc1ccc([C@@H](C)Nc2c(C(N)=O)cnc3ccc(C#N)cc23)cc1
[20]
  inhibition: inactive

## CCC(CC)COc1c(C(N)=O)cnc2ccc(-c3cccnc3)cc12
[2]
  IC50: > 30 µM
In vitro [10]
  hepatocyte CLint at 1.5 h: 42 µL/min/1e6 cells
[11]
  IC50: > 30 µM
In vitro [14]
  hepatocyte CLint at 1.5 h: 260 µL/min/1e6 cells
[20]
  inhibition: inactive
[15]
  IC50: 2.1 µM
physchem
  logD: > 4.3
